Laboratory results as given in ChEMBL document CHEMBL3856218, “Polycyclic Polyprenylated Acylphloroglucinol Congeners from Hypericum scabrum” (J Nat Prod, 2016).

Tests used:
[1] = Inhibition of GABA transporter (unknown origin) assessed as suppression of synaptosomal uptake of GABA; parameters: species or system Homo sapiens
[2] = target: Sodium-dependent dopamine transporter (Homo sapiens, UniProt Q01959); assay: Inhibition of dopamine transporter (unknown origin) assessed as suppression of synaptosomal uptake of dopamine
Chain of Sodium-dependent dopamine transporter (Q01959 whole entry): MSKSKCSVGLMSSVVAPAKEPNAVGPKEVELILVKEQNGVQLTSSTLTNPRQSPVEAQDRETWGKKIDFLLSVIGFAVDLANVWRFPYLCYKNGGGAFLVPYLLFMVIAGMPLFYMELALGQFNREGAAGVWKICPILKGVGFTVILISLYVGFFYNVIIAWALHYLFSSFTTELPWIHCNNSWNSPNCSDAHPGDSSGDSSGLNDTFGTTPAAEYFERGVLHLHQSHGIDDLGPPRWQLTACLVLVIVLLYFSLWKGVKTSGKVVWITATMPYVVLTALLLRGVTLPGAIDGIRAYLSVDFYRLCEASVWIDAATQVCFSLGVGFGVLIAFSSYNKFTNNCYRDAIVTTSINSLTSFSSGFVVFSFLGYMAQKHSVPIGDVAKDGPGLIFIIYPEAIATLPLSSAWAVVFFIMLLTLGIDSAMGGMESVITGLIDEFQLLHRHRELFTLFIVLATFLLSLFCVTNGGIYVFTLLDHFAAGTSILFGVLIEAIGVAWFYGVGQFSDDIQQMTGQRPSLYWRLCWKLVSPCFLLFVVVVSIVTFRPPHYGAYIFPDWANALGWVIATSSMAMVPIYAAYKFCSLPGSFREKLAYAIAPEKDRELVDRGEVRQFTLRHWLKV

[3] = target: Sodium-dependent noradrenaline transporter (Homo sapiens, UniProt P23975); assay: Inhibition of norepinephrine transporter (unknown origin) assessed as suppression of synaptosomal uptake of norepinephrine
Chain of Sodium-dependent noradrenaline transporter (P23975 whole entry): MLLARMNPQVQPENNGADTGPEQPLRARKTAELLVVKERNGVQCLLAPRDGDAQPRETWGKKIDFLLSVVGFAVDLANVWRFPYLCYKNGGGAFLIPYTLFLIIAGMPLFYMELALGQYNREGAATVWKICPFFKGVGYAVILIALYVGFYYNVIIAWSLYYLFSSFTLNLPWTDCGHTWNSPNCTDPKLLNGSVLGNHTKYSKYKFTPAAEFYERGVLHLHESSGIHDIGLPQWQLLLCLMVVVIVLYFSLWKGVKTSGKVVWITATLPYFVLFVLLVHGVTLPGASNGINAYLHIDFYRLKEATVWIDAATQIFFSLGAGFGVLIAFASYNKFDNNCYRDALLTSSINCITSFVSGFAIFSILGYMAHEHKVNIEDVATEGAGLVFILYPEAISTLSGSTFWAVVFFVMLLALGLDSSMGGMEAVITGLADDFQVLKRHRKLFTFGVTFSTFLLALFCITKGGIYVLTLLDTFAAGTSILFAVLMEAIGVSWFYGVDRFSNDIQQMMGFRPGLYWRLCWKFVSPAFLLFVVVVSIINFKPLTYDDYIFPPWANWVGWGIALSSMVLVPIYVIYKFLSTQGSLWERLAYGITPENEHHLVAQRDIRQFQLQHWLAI

[4] = Inhibition of glutamate transporter (unknown origin) assessed as suppression of synaptosomal uptake of L-glutamate; parameters: species or system Homo sapiens
[5] = Cytotoxicity against human A549 cells at 10^-5 M by MTT assay relative to control; assay type: functional
[6] = Cytotoxicity against human Bel7402 cells at 10^-5 M by MTT assay relative to control; assay type: functional; details: Bel-7402
[7] = Cytotoxicity against human HCT8 cells at 10^-5 M by MTT assay relative to control; assay type: functional; details: HCT-8
[8] = Neuroprotective activity against glutamate-induced toxicity in human SK-N-SH cells assessed as cell viability at 10 uM after 24 hrs by MTT assay (reference value: 61.9 +/- 0.9%); assay type: functional; details: read-out: Activity
[9] = Hepatoprotective activity in human HepG2 cells assessed as inhibition of paracetamol-induced cell damage at 10 uM preincubated for 1 hr followed by paracetamol addition measured after 24 hrs by MTT assay relative to control; assay type: functional
Outline: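 HepG2 cells damaged with paracetamol, test agents at 10 μM, with bicyclol (10 μM) as the positive control. Viability was read by MTT colorimetric assay and expressed as % of normal, and inhibition as % of paracetamol control. Values are mean ± SD, n = 3 (normal and control wells n = 6).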

[10] = target: Sodium-dependent serotonin transporter (Homo sapiens, UniProt P31645); assay: Inhibition of serotonin transporter (unknown origin) assessed as suppression of synaptosomal uptake of serotonin
Chain of Sodium-dependent serotonin transporter (P31645 whole entry): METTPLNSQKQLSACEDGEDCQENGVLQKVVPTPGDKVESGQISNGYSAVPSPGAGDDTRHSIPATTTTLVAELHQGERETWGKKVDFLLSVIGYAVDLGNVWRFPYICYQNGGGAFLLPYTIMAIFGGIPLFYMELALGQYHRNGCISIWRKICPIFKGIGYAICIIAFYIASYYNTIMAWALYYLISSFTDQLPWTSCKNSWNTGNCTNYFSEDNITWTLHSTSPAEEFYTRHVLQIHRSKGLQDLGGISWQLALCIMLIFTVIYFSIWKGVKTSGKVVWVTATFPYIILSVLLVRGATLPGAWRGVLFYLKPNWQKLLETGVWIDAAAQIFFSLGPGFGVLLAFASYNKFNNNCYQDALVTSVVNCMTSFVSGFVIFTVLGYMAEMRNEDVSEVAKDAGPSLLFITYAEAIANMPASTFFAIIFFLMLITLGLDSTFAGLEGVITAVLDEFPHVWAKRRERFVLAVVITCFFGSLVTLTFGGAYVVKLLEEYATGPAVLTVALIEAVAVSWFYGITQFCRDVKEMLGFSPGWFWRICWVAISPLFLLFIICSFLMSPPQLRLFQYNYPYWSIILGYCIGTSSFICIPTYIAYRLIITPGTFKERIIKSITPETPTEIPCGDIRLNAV

Structure (SMILES) | inhibition at 10 µM [5] [%] | inhibition at 10 µM [6] [%] | inhibition at 10 µM [7] [%] | viability at 10 µM [8] [%] | inhibition at 10 µM [9] [%] | also measured
CC(C)=CCC[C@]1(C)[C@@H](CC=C(C)C)C[C@]2(CC=C(C)C)C(=O)C(CC=C(C)C)=C(O)[C@@]1(C(=O)C(C)C)C2=O | – | – | – | – | – | IC50 [1]: 2000 nM; IC50 [2]: 2000 nM; IC50 [3]: 2000 nM; IC50 [4]: 2000 nM
CC(C)=CCC1=C2O[C@@H](C(C)(C)OO)C[C@@]23C[C@H](CC=C(C)C)C(C)(C)[C@@](C(=O)c2ccccc2)(C1=O)C3=O | 14.6 | 18.4 | -32.2 | – | – | –
CC[C@@H](C)C(=O)[C@]12C(=O)[C@]3(C)C[C@H](CC=C(C)C)[C@@]1(C)CC[C@H](C(C)(C)O)OC2=C(CC=C(C)C)C3=O | 8.65 | 8.64 | -41.2 | 70.8 | 24.9 | –
CC(C)=CC[C@H]1C[C@]2(CC=C(C)C)C(=O)C(C(=O)c3ccccc3)=C3O[C@H](C(C)(C)O)C[C@]3(C2=O)C1(C)C | 10.7 | 1.05 | 3.04 | 73.5 | – | –
CC(C)=CC[C@H]1C[C@@]2(C)C(=O)[C@](C(=O)c3ccccc3)(C(=O)C3=C2O[C@H](C(C)(C)O)C3)[C@]1(C)CCCC(C)C | – | – | – | 83 | – | –
CC(C)=CCC[C@]1(C)[C@@H](CC=C(C)C)CC2(C)C(=O)[C@@]3(CC=C(C)C)O[C@]2(O)[C@]1(C(=O)C(C)C)C3=O (some centres not stated) | – | – | – | – | 25.8 | –
CC(C)=CC[C@H]1C[C@@]2(CC=C(C)C)C(=O)[C@](C(=O)c3ccccc3)(C(=O)C3=C2O[C@@H](C(C)(C)O)C3)[C@]1(C)CCCC(C)C | – | – | – | – | 10.3 | –
CC(C)=CC[C@H]1C[C@@]2(C)C(=O)[C@](C(=O)C(C)C)(C(=O)C3=C2O[C@@H](C(C)(C)O)C3)[C@]1(C)CCCC(C)C | – | – | – | – | 23.3 | –
CC(C)=CCC1=C2OCC[C@@]23C[C@H](CC=C(C)C)C(C)(C)[C@@](C(=O)c2ccccc2)(C1=O)C3=O | 1.46 | -1.32 | 14.4 | – | – | –
CC(C)=CC[C@H]1CC(C)=C2OC(C)(C)[C@@H]3CC[C@@]1(C)[C@]23C(=O)C(C)C | – | – | – | – | 15.9 | –
CC(C)=CC[C@H]1C[C@@]2(C)C(=O)[C@](C(=O)C(C)C)(C(=O)C3=C2O[C@H](C(C)(C)O)C3)[C@]1(C)CCCC(C)C | – | – | – | 71.6 | – | –
CC[C@H](C)C(=O)C12C(=O)[C@]3(CC=C(C)C)O[C@@]1(O)C(C)(C[C@H](CC=C(C)C)[C@@]2(C)CCC=C(C)C)C3=O (some centres not stated) | 19 | -3.16 | -25.9 | 72.1 | 36.7 | –
CC(C)=CC[C@H]1C[C@]2(C)C(=O)C3=C(O[C@H](C(C)(C)O)C3)[C@@](C(=O)C(C)C)(C2=O)[C@]1(C)CCCC(C)C | – | – | – | 75.4 | – | –
CC(C)=CCC[C@]1(C)[C@@H](CC=C(C)C)CC2(CC=C(C)C)C(=O)[C@@]3(CC=C(C)C)O[C@]2(O)[C@]1(C(=O)C(C)C)C3=O (some centres not stated) | – | – | – | – | 14 | –
CC[C@H](C)C(=O)[C@@H]1C(=O)[C@@](C)(O)[C@@H](CC=C(C)C)C[C@@]1(C)CCC=C(C)C | -13.6 | 3.31 | -24.4 | – | 30.5 | –
CC(C)=CCC1=C2O[C@@H](C(C)(C)O)CC[C@]3(C)[C@@H](CC=C(C)C)C[C@](C)(C1=O)C(=O)[C@]23C(=O)C(C)C | 0.36 | 19.4 | -37.1 | – | 6.1 | –
C=C(C)[C@@H]1C[C@@]23C[C@@H](CC=C(C)C)C(C)(C)[C@@](CC=C(C)C)(C(=O)C(C(=O)c4ccccc4)=C2O1)C3=O | 6.64 | -0.2 | -29.7 | 73.1 | – | –
CC(C)=CCC[C@]1(C)C[C@H](CC=C(C)C)[C@](C)(O)C(=O)[C@H]1C(=O)C(C)C | 17.2 | 14.7 | -25.7 | – | – | –
CCC(C)C(=O)[C@]12C(=O)[C@](CC=C(C)C)(C[C@H](CC=C(C)C)[C@@]1(C)CCC=C(C)C)C(=O)C(CC=C(C)C)=C2O (some centres not stated) [ADHYPERFORIN] | – | – | – | – | – | IC50 [10]: 2000 nM; IC50 [2]: 2000 nM; IC50 [3]: 2000 nM
COC(=O)c1cc(OC)c2c(c1-c1c(CO)cc(OC)c3c1OCO3)OCO2 [BICYCLOL] | – | – | – | – | 19.5 | –
O=c1[nH]cc(F)c(=O)[nH]1 [FLUOROURACIL] | 68.3 | 70.6 | 70.4 | – | – | –
CC(C)=CC[C@@]12C[C@H]3[C@@H](C=C(C)C)[C@@](C(=O)c4ccccc4)(C1=O)C(=O)[C@@](CC=C(C)C)(C2=O)C3(C)C [HYPERIBONE K] | – | – | – | 73.1 | 49 | –
Oc1ccc(/C=C/c2cc(O)cc(O)c2)cc1 [RESVERATROL] | – | – | – | 72.6 | – | –
